Key:
[1] = molecular target: Human immunodeficiency virus type 1 integrase (Human immunodeficiency virus 1, UniProt Q7ZJM1); assay: Inhibition of HIV1 integrase strand transfer activity
[2] = Cytotoxicity against human MT4 cells after 5 days by MTT assay; assay type: cell-based
Procedure, shortened: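 Uninfected MT-4 cells at 1 × 10^5 cells/mL in RPMI 1640 with 10% FBS, penicillin and streptomycin, exposed to compounds at 37 °C for 5 days. Viability by MTT (7.5 mg/mL solution); formazan taken up in acidic isopropanol containing 4% Triton-X, read at 595 nm.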

[3] = test system: Human immunodeficiency virus 1; assay: Antiviral activity against HIV1 3B infected in human MT4 cells assessed as inhibition of viral replication after 5 days by MTT assay; assay type: functional, organism-based; conditions: Human immunodeficiency virus 1, 3B, MT4, 120 h
Procedure, shortened: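 MT-4 human T lymphoid cells at 1 × 10^5 cells/mL in RPMI 1640 with 10% FBS, penicillin and streptomycin; infected with strain IIIb at multiplicity 0.01, compounds added, 37 °C for 5 days. Viability read by MTT (7.5 mg/mL solution), formazan dissolved in acidic isopropanol with 4% Triton-X, absorbance at 595 nm.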

[4] = Selectivity index, ratio of CC50 for human MT4 cells to EC50 for HIV1 3B; assay type: toxicity, cell-based
Procedure, shortened: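 For EC50, cells were infected with HIV-1 IIIb at multiplicity 0.01 before compound was added; for CC50, cells were uninfected. Viability was read by MTT reduction, with formazan dissolved in acidic isopropanol/4% Triton-X and absorbance at 595 nm.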

[5] = test system: Human immunodeficiency virus 1; assay: Antiviral activity against HIV1 infected in human PBMN cells assessed as inhibition of viral replication in presence of 50% human serum; assay type: functional; conditions: Human immunodeficiency virus 1, PBMN

Chain of Human immunodeficiency virus type 1 integrase (Q7ZJM1 whole entry): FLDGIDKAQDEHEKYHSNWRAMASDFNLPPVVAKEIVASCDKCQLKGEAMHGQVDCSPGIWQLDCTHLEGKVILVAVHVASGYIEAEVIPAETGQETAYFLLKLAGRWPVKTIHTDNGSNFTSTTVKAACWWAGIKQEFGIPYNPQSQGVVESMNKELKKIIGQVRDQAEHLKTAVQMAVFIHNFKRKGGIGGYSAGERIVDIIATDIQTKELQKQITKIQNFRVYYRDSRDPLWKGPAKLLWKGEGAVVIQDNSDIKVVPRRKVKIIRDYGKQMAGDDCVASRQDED

SMILES | IC50 [1] [nM] | EC90 [5] [nM] | CC50 at 120 h [2] [nM] | EC50 [3] [nM] | selectivity ratio [4]
Cn1cc(C(=O)C(=O)O)c(=O)c2cc(Cc3ccccc3)ccc21 | > 100000 |  | > 30000 | > 30000 | 
CC(C)(C)[C@@H](CO)n1cc(C(=O)O)c(=O)c2cc(Cc3cccc(Cl)c3F)ccc21 | 6 |  | 14400 | 1.3 | 
O=C(O)c1c[nH]c2ccc(Cc3c(Cl)cccc3Cl)cc2c1=O | 370 |  | 14900 | > 6000 | 
O=C(O)/C(O)=C/C(=O)c1cccc(Cc2ccccc2)c1 |  |  | > 30000 | 440 | 
CCOC(=O)c1cnc2ccc(Cc3ccccc3)cc2c1O | > 100000 |  | > 30000 | > 30000 | 
O=C(O)c1cn(CCO)c2cc(C(F)(F)F)c(Cc3cccc(Cl)c3Cl)cc2c1=O | 674 |  | 10000 | > 6000 | 
CC[C@@H](CO)n1cc(C(=O)O)c(=O)c2cc(Cc3cccc(Cl)c3F)ccc21 | 9 |  | 13000 | 17.1 | 
O=C(O)c1c[nH]c2ccc(Cc3ccc(Cl)cc3)cc2c1=O | > 100000 |  | > 6000 | > 6000 | 
O=C(O)c1cn([C@H](CO)C2CCCCC2)c2ccc(Cc3cccc(Cl)c3F)cc2c1=O | 5.6 |  | 7700 | 7.3 | 
COc1cc2c(cc1Cc1cccc(Cl)c1F)c(=O)c(C(=O)O)cn2[C@H](CO)C(C)(C)C | 5.8 |  | 3400 | 0.6 | > 4000
CC(C)[C@@H](CO)n1cc(C(=O)O)c(=O)c2cc(Cc3cccc(Cl)c3F)ccc21 |  |  | 14000 | 7.5 | 
O=C(O)c1c[nH]c2ccc(Cc3ccccc3F)cc2c1=O | 500 |  | > 30000 | 15900 | 
O=C(O)c1cn([C@H](CO)c2ccccc2)c2ccc(Cc3cccc(Cl)c3F)cc2c1=O | 9.8 |  | 8700 | 51.6 | 
Cn1cc(C(=O)O)c(=O)c2cc(Cc3ccccc3)ccc21 | 2300 |  | > 30000 | > 30000 | 
COc1ccccc1Cc1ccc2[nH]cc(C(=O)O)c(=O)c2c1 | 1170 |  | 16600 | > 6000 | 
C[C@H](CO)n1cc(C(=O)O)c(=O)c2cc(Cc3cccc(Cl)c3F)ccc21 | 38.3 |  | 14400 | 116 | 

SMILES | IC50 [1] [nM] | EC90 [5] [nM] | CC50 at 120 h [2] [nM] | EC50 [3] [nM] | selectivity ratio [4]
COc1cc2c(cc1Cc1cccc(Cl)c1F)c(=O)c(C(=O)O)cn2[C@@H](CO)C(C)C |  |  | 4200 | 109 | 
O=C(O)c1cn(CCO)c2ccc(Cc3cccc(Cl)c3F)cc2c1=O |  |  | > 6000 | 80 | 
NC(=O)c1c[nH]c2ccc(Cc3ccccc3)cc2c1=O | > 100000 |  | > 30000 | > 30000 | 
O=C(O)c1c[nH]c2ccc(Cc3ccccc3Cl)cc2c1=O | 410 |  | > 6000 | > 6000 | 
O=C(O)c1cnc2ccc(Cc3ccccc3)cc2c1O |  |  | > 30000 | > 30000 | 
CCC[C@@H](CO)n1cc(C(=O)O)c(=O)c2cc(Cc3cccc(Cl)c3F)ccc21 | 8.2 |  | 12500 | 9.8 | 
O=C(O)c1c[nH]c2ccc(Cc3ccccc3C(F)(F)F)cc2c1=O | 720 |  | 14800 | > 6000 | 
O=C(O)c1c[nH]c2ccc(Cc3cc(Cl)ccc3Cl)cc2c1=O | 250 |  | 13200 | > 6000 | 
CCC[C@@H](CO)n1cc(C(=O)O)c(=O)c2cc(Cc3cccc(Cl)c3F)c(OC)cc21 | 5.8 |  | 3100 | 1.3 | 
C[C@@H](CO)n1cc(C(=O)O)c(=O)c2cc(Cc3cccc(Cl)c3F)ccc21 | 14.8 |  | 13700 | 27.7 | 
O=C(O)c1c[nH]c2ccc(Cc3cccc(Cl)c3)cc2c1=O | 800 |  | > 6000 | > 6000 | 
COc1cc2c(cc1Cc1cccc(Cl)c1F)c(=O)c(C(=O)O)cn2[C@H](CO)C(C)C |  | 9.8 | 4000 | 0.9 | 
COc1cc2c(cc1Cc1cccc(Cl)c1F)c(=O)c(C(=O)O)cn2CCO |  |  | 5300 | 20 | 
Cc1ccccc1Cc1ccc2[nH]cc(C(=O)O)c(=O)c2c1 | 1080 |  | 18500 | > 6000 | 
COc1cc2c(cc1Cc1cccc(Cl)c1F)c(=O)c(C(=O)O)cn2[C@H](CO)C1CCCCC1 | 6.7 |  | 3000 | 2.8 | 

More lines, main results first:

IC50 [1] [nM] | EC90 [5] [nM] | SMILES | CC50 at 120 h [2] [nM] | EC50 [3] [nM] | selectivity ratio [4]
215 |  | NCCn1cc(C(=O)O)c(=O)c2cc(Cc3cccc(Cl)c3Cl)ccc21 | 5300 | 570 | 
35 |  | NC(=O)Cn1cc(C(=O)O)c(=O)c2cc(Cc3cccc(Cl)c3Cl)ccc21 | 22600 | 540 | 
25 |  | O=C(O)c1cn(CCO)c2cc(F)c(Cc3cccc(Cl)c3Cl)cc2c1=O | 9800 | 130 | 
32 |  | O=C(O)Cn1cc(C(=O)O)c(=O)c2cc(Cc3cccc(Cl)c3Cl)ccc21 | > 30000 | 13600 | 
38 |  | O=C(O)CCn1cc(C(=O)O)c(=O)c2cc(Cc3cccc(Cl)c3Cl)ccc21 | > 30000 | > 30000 | 
55 |  | CCCn1cc(C(=O)O)c(=O)c2cc(Cc3cccc(Cl)c3Cl)ccc21 | 15600 | 640 | 
34 |  | O=C(O)c1cn(CCO)c2c(F)cc(Cc3cccc(Cl)c3Cl)cc2c1=O | > 30000 | 530 | 
26 |  | CC(C)n1cc(C(=O)O)c(=O)c2cc(Cc3cccc(Cl)c3Cl)ccc21 | > 6000 | 330 | 
21 |  | O=C(O)c1cn(CCO)c2ccc(Cc3cccc(Cl)c3Cl)cc2c1=O | > 6000 | 100 | 
12 |  | COc1cc2c(cc1Cc1cccc(Cl)c1Cl)c(=O)c(C(=O)O)cn2CCO | 4200 | 60 | 
41 |  | Cc1cc2c(cc1Cc1cccc(Cl)c1Cl)c(=O)c(C(=O)O)cn2CCO | > 30000 | 180 | 
44 |  | O=C(O)c1cn(CCO)c2ccc(Cc3cccc(F)c3Cl)cc2c1=O | > 6000 | 340 | 
116 |  | NC(=O)CCn1cc(C(=O)O)c(=O)c2cc(Cc3cccc(Cl)c3Cl)ccc21 | 15100 | 2040 | 
70 |  | O=C(O)c1c[nH]c2ccc(Cc3cccc(Cl)c3Cl)cc2c1=O | 12600 | 3400 | 
50 |  | N#Cc1cc2c(cc1Cc1cccc(Cl)c1Cl)c(=O)c(C(=O)O)cn2CCO | 13900 | 2000 | 
83 |  | Cn1cc(C(=O)O)c(=O)c2cc(Cc3cccc(Cl)c3Cl)ccc21 | 14400 | 450 | 
43 |  | O=C(O)c1cn(CCO)c2cc(Cl)c(Cc3cccc(Cl)c3Cl)cc2c1=O | > 6000 | 510 | 
84 |  | O=C(O)c1cn(CCO)c2ccc(Cc3cccc(Cl)c3Cl)c(F)c2c1=O | 14300 | 1680 | 
65 |  | CCCCn1cc(C(=O)O)c(=O)c2cc(Cc3cccc(Cl)c3Cl)ccc21 | 15000 | 2340 | 
31 |  | CCn1cc(C(=O)O)c(=O)c2cc(Cc3cccc(Cl)c3Cl)ccc21 | 16200 | 290 | 
77 |  | O=C(O)c1cn(CCCO)c2ccc(Cc3cccc(Cl)c3Cl)cc2c1=O | 15100 | 470 | 

From ChEMBL document CHEMBL1158495, “Quinolone carboxylic acids as a novel monoketo acid class of human immunodeficiency virus type 1 integrase inhibitors” (J Med Chem, 2009)
